Data published in paper PMC6045484 (ACS Omega, 2018).
In brackets after ≈: the same amount, converted by molar mass.

Legend:
[1] = tested on: P. falciparum (D6); test: in vitro antimalarial activity, plasmodial LDH; format: cell-based, Plasmodium falciparum; settings: Plasmodium falciparum, D6, 72 h, read-out: P. falciparum (D6) IC50
[2] = tested on: P. falciparum (W2); test: in vitro antimalarial activity, plasmodial LDH; format: cell-based, Plasmodium falciparum; settings: Plasmodium falciparum, W2, 72 h, read-out: P. falciparum (W2) IC50, CQ-resistant W2 strain, 72 h
Procedure, shortened: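 P. falciparum-infected erythrocytes (2% parasitemia, 2% hematocrit) in RPMI 1640 with 10% human serum and 60 μg/mL amikacin. Exposed to test compound dilutions for 72 h at 37 °C under 90% N2/5% O2/5% CO2. LDH measured with Malstat reagent (30 min, room temperature), then NBT/PES for 1 h in the dark, stopped with 5% acetic acid, read at 650 nm. IC50 from dose-response curves.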

[3] = tested on: SK-MEL, KB, BT-549, SK-OV-3, VERO and LLC-PK1 cells; test: cytotoxicity, neutral red uptake assay; format: cell-based, mammalian; settings: highest test concentration 4760 ng/mL
Procedure, shortened: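 Cells seeded at 25 000/well and allowed 24 h to reach confluence. Test compound was then added and incubated 48 h. Viable cells were counted by a modified neutral red uptake method. The panel was four human cancer lines and two noncancerous mammalian kidney lines. Doxorubicin served as positive control and DMSO as negative control.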

[4] = tested on: L. donovani promastigotes; test: in vitro antileishmanial activity, alamarBlue assay; format: cell-based, Leishmania donovani; settings: Leishmania donovani, 48 h; for IC50: read-out: L. donovani IC50, promastigotes, 48 h; for IC90: read-out: L. donovani IC90, promastigotes, 48 h
[5] = tested on: C. albicans ATCC90028; test: in vitro antifungal activity; format: cell-based, Candida albicans; settings: Candida albicans; for IC50: ATCC90028, read-out: C. albicans IC50; for MFC: ATCC90028, read-out: C. albicans MFC; for MIC: ATCC90028, read-out: C. albicans MIC
Procedure, shortened: (§1)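 Modified NCCLS broth method in Sabouraud dextrose. Inoculum set by OD630 to 1.5 × 10^3 CFU/mL. Test compound serially diluted in 20% DMSO/saline, duplicate wells, up to 20 μg/mL. Incubated 70–74 h at 35 °C; 530 nm read before and after. IC50 is 50% growth inhibition; MIC is no detectable growth. MFC from clear wells subcultured on agar. Amphotericin B control.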

[6] = tested on: C. neoformans ATCC90113; test: in vitro antifungal activity; format: cell-based, Cryptococcus neoformans; settings: Cryptococcus neoformans; for IC50: ATCC90113, read-out: C. neoformans IC50; for MFC: ATCC90113, read-out: C. neoformans MFC; for MIC: ATCC90113, read-out: C. neoformans MIC
Procedure, shortened: as §1

[7] = tested on: A. fumigatus ATCC 90906; test: in vitro antifungal activity; format: cell-based, Aspergillus fumigatus; settings: Aspergillus fumigatus; for IC50: ATCC90906, read-out: A. fumigatus IC50; for MFC: ATCC90906, read-out: A. fumigatus MFC; for MIC: ATCC90906, read-out: A. fumigatus MIC
Procedure, shortened: as §1

[8] = tested on: SA (ATCC29213); test: in vitro antibacterial activity; format: cell-based; settings: Staphylococcus aureus; for IC50: ATCC29213, read-out: IC50 (concentration that affords 50% growth inhibition), SA; for MBC: ATCC29213, read-out: MBC (minimum bactericidal concentration), SA; for MIC: ATCC29213, read-out: MIC, SA
Procedure, shortened: (§2)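 Test compound serially diluted in 20% DMSO/saline and plated in duplicate, up to 20 μg/mL. Inoculum in cation-adjusted Mueller–Hinton broth, pH 7.3, set by OD630 to 5 × 10^5 CFU/mL. Incubated 16–20 h at 35 °C; 530 nm read before and after. IC50 is 50% growth inhibition; MIC is no detectable growth. MBC from clear wells subcultured on agar. Ciprofloxacin control.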

[9] = tested on: MRSA (ATCC33591); test: in vitro antibacterial activity; format: cell-based, methicillin-resistant Staphylococcus aureus; settings: Staphylococcus aureus, ATCC33591|MRSA, read-out: MIC, MRSA
Procedure, shortened: as §2

[10] = tested on: M. intracellulare (ATCC23068); test: in vitro antibacterial activity, modified alamarBlue procedure; format: cell-based, Mycobacterium intracellulare; settings: Mycobacterium intracellulare; for IC50: ATCC23068, read-out: IC50 (concentration that affords 50% growth inhibition), M. intracellulare; for MBC: ATCC23068, read-out: MBC (minimum bactericidal concentration), M. intracellulare; for MIC: ATCC23068, read-out: MIC, M. intracellulare
Procedure, shortened: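 Modified alamarBlue microplate method. Test compound serially diluted in 20% DMSO/saline, duplicate wells, up to 20 μg/mL. Inoculum 2.0 × 10^6 CFU/mL in Middlebrook 7H9 with OADC, pH 7.3, containing 5% alamarBlue. Incubated 70–74 h at 37 °C, 10% CO2; fluorescence 544ex/590em read before and after. MIC: no blue-to-pink change. MBC by subculturing blue wells on agar. Ciprofloxacin control.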

| Structure (SMILES) | IC50 [1] | IC50 [2] | cytotoxicity CTX [3] | IC50 [4] | IC90 [4] | IC50 [5] | MFC [5] | MIC [5] | IC50 [6] | MFC [6] | MIC [6] | IC50 [7] | MFC [7] | MIC [7] | IC50 [8] | MBC [8] | MIC [8] | MIC [9] | IC50 [10] | MBC [10] | further results |
| --- | --- | --- | --- | --- | --- | --- | --- | --- | --- | --- | --- | --- | --- | --- | --- | --- | --- | --- | --- | --- | --- |
| CCCCCCCOc1c(OC)cc(NC(C)CCCNC(=O)C(N)Cc2ccccc2)c2nc(C(C)(C)C)ccc12 (stereo not drawn) [compound 112, 2-Amino-N-(4-(2-tert-butyl-5-(heptyloxy)-6-methoxyquinolin-8-ylamino)pentyl)-3-phenylpropanamide] | 3.2 µg/mL (≈ 5.55 µM) | 2.2 µg/mL (≈ 3.81 µM) | NC (NC, not cytotoxic up to 4760 ng/mL (4.76 μg/mL)) | 20 µg/mL (≈ 34.7 µM) | 36 µg/mL (≈ 62.4 µM) | > 20 µg/mL | > 20 µg/mL | > 20 µg/mL | 4.56 µg/mL (≈ 7.91 µM) | 5 µg/mL (≈ 8.67 µM) | 5 µg/mL (≈ 8.67 µM) | > 20 µg/mL | > 20 µg/mL | > 20 µg/mL | 4.06 µg/mL (≈ 7.04 µM) | 10 µg/mL (≈ 17.3 µM) | 10 µg/mL (≈ 17.3 µM) | 10 µg/mL (≈ 17.3 µM) | > 20 µg/mL | > 20 µg/mL | MIC [10]: > 20 µg/mL |
| CCCCCCCOc1c(OC)cc(NC(C)CCCNC(=O)C(N)C(C)CC)c2nc(C(C)(C)C)ccc12 (stereo not drawn) [compound 114, 2-Amino-N-(4-(2-tert-butyl-5-(heptyloxy)-6-methoxyquinolin-8-ylamino)pentyl)-3-methylpentanamide] | 4.5 µg/mL (≈ 8.29 µM) | 2.9 µg/mL (≈ 5.34 µM) | NC (NC, not cytotoxic up to 4760 ng/mL (4.76 μg/mL)) | 3.8 µg/mL (≈ 7 µM) | 7 µg/mL (≈ 12.9 µM) | 14.2 µg/mL (≈ 26.2 µM) | > 20 µg/mL | > 20 µg/mL | 1.07 µg/mL (≈ 1.97 µM) | 2.5 µg/mL (≈ 4.61 µM) | 2.5 µg/mL (≈ 4.61 µM) | > 20 µg/mL | > 20 µg/mL | > 20 µg/mL | 2.19 µg/mL (≈ 4.03 µM) | 5 µg/mL (≈ 9.21 µM) | 5 µg/mL (≈ 9.21 µM) | 5 µg/mL (≈ 9.21 µM) | 5.63 µg/mL (≈ 10.4 µM) | 20 µg/mL (≈ 36.8 µM) | MIC [10]: 10 µg/mL (≈ 18.4 µM) |
| CCCCCCCOc1c(OC)cc(NC(C)CCCNC(=O)C(N)Cc2cc3ccccc3[nH]2)c2nc(C(C)(C)C)ccc12 (stereo not drawn) [compound 115, 2-Amino-N-(4-(2-tert-butyl-5-(heptyloxy)-6-methoxyquinolin-8-ylamino)pentyl)-3-(1H-indol-2-yl)propanamide] | 3.3 µg/mL (≈ 5.36 µM) | 2.8 µg/mL (≈ 4.55 µM) | NC (NC, not cytotoxic up to 4760 ng/mL (4.76 μg/mL)) | 19 µg/mL (≈ 30.9 µM) | 32 µg/mL (≈ 52 µM) | > 20 µg/mL | > 20 µg/mL | > 20 µg/mL | 1.36 µg/mL (≈ 2.21 µM) | 2.5 µg/mL (≈ 4.06 µM) | 2.5 µg/mL (≈ 4.06 µM) | > 20 µg/mL | > 20 µg/mL | > 20 µg/mL | 4.56 µg/mL (≈ 7.4 µM) | 10 µg/mL (≈ 16.2 µM) | 10 µg/mL (≈ 16.2 µM) | 5 µg/mL (≈ 8.12 µM) | 8.74 µg/mL (≈ 14.2 µM) | 20 µg/mL (≈ 32.5 µM) | MIC [10]: 10 µg/mL (≈ 16.2 µM) |
| CCCCCCCOc1c(OC)cc(NC(C)CCCNC(=O)C(N)CCSC)c2nc(C(C)(C)C)ccc12 (stereo not drawn) [compound 116, 2-Amino-N-(4-(2-tert-butyl-5-(heptyloxy)-6-methoxyquinolin-8-ylamino)pentyl)-4-(methylthio)butanamide] | 4.76 µg/mL (≈ 8.49 µM) | 3.2 µg/mL (≈ 5.71 µM) | NC (NC, not cytotoxic up to 4760 ng/mL (4.76 μg/mL)) | 4.1 µg/mL (≈ 7.31 µM) | 12 µg/mL (≈ 21.4 µM) | > 20 µg/mL | > 20 µg/mL | > 20 µg/mL | 1.29 µg/mL (≈ 2.3 µM) | 10 µg/mL (≈ 17.8 µM) | 10 µg/mL (≈ 17.8 µM) | > 20 µg/mL | > 20 µg/mL | > 20 µg/mL | 4.07 µg/mL (≈ 7.26 µM) | 10 µg/mL (≈ 17.8 µM) | 10 µg/mL (≈ 17.8 µM) | 5 µg/mL (≈ 8.92 µM) | > 20 µg/mL | > 20 µg/mL | MIC [10]: > 20 µg/mL |
| CCCCCCCCOc1c(OC)cc(NC(C)CCCNC(=O)C(N)C(C)CC)c2nc(C(C)(C)C)ccc12 (stereo not drawn) [compound 119, 2-Amino-N-(4-(2-tert-butyl-6-methoxy-5-(octyloxy)quinolin-8-ylamino)pentyl)-3-methylpentanamide] | > 4.76 µg/mL | > 4.76 µg/mL | NC (NC, not cytotoxic up to 4760 ng/mL (4.76 μg/mL)) | 6.04 µg/mL (≈ 10.8 µM) | 26.9 µg/mL (≈ 48.4 µM) | > 20 µg/mL | > 20 µg/mL | > 20 µg/mL | 2.87 µg/mL (≈ 5.15 µM) | 10 µg/mL (≈ 18 µM) | 10 µg/mL (≈ 18 µM) | > 20 µg/mL | > 20 µg/mL | > 20 µg/mL | 5.03 µg/mL (≈ 9.03 µM) | > 20 µg/mL | > 20 µg/mL | > 20 µg/mL | > 20 µg/mL | > 20 µg/mL | MIC [10]: > 20 µg/mL |
| CCCCCCCCOc1c(OC)cc(NC(C)CCCNC(=O)C(N)CCSC)c2nc(C(C)(C)C)ccc12 (stereo not drawn) [compound 120, 2-Amino-N-(4-(2-tert-butyl-6-methoxy-5-(octyloxy)quinolin-8-ylamino)pentyl)-4-(methylthio)butanamide] | 0.16 µg/mL (≈ 0.278 µM) | 0.15 µg/mL (≈ 0.261 µM) | NC (NC, not cytotoxic up to 4760 ng/mL (4.76 μg/mL)) | 6.99 µg/mL (≈ 12.2 µM) | 26.4 µg/mL (≈ 46 µM) | > 20 µg/mL | > 20 µg/mL | > 20 µg/mL | 2.74 µg/mL (≈ 4.77 µM) | 5 µg/mL (≈ 8.7 µM) | 5 µg/mL (≈ 8.7 µM) | > 20 µg/mL | > 20 µg/mL | > 20 µg/mL | 11.7 µg/mL (≈ 20.3 µM) | > 20 µg/mL | 20 µg/mL (≈ 34.8 µM) | 20 µg/mL (≈ 34.8 µM) | 20 µg/mL (≈ 34.8 µM) | > 20 µg/mL | MIC [10]: > 20 µg/mL |
